Source: ChEMBL document CHEMBL1759840, “2,3-Substituted quinoxalin-6-amine analogs as antiproliferatives: a structure-activity relationship study” (2011)
The source made the active and inactive calls. No cut-off for these calls is given here.

Each compound was assayed on A549 (assay: Growth inhibition of human A549 cells at 20 uM after 72 hrs by alamar blue assay). Conditions: not given.
Format: functional
In short: (§1)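 Single-concentration screen at 20 μM with 72 h exposure across a panel of cancer lines: lung A549, pancreatic AsPC1, colon HT29, breast MDA-MB-231, prostate PC3, ovarian SKOV3 and bone U2OS. Growth inhibition read after 72 h.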
In the case of `O=[N+]([O-])c1ccc(NC(=S)Nc2ccc3nc(-c4cccs4)c(-c4cccs4)nc3c2)cc1`, the “growth inhibition (GI)” value was “inactive”.
For `S=C(Nc1ccccc1)Nc1ccc2nc(-c3cccs3)c(-c3cccs3)nc2c1`, the “growth inhibition (GI)” value was “inactive”.
With `Cc1nc2ccc(NC(=O)N3CCCC3)cc2nc1C` the “growth inhibition (GI)” value was “inactive”.

Same assay, conditions: A549, 72 h, read-out: GI
`CC(=O)Nc1ccc2nc(C)c(C)nc2c1` was tested, and the inhibition of growth at 20 µM was 23.4%.
With `O=[N+]([O-])c1ccc(NC(=S)Nc2ccc3nc(-c4ccco4)c(-c4ccco4)nc3c2)cc1` the inhibition of growth at 20 µM was 19.2%.
With `O=[N+]([O-])c1ccc(NC(=S)Nc2ccc3nc(-c4ccccc4)c(-c4ccccc4)nc3c2)cc1` the inhibition of growth at 20 µM was 16.6%.
For `O=C(Nc1ccc(Cl)cc1)Nc1ccc2nc(-c3ccco3)c(-c3ccco3)nc2c1`, the inhibition of growth at 20 µM was 99.2%.
Work on `CC(=O)Nc1ccc2nc(-c3ccco3)c(-c3ccco3)nc2c1` yielded an inhibition of growth at 20 µM of 57.8%.
In the case of `O=C(Nc1ccc2nc(-c3ccco3)c(-c3ccco3)nc2c1)N1CCCC1`, the inhibition of growth at 20 µM was 23.3%.

These compounds were tested on SK-OV-3 (assay: Growth inhibition of human SKOV3 cells at 20 uM after 72 hrs by alamar blue assay). Conditions: not given.
Format: functional
In short: as §1
With `O=[N+]([O-])c1ccc(NC(=S)Nc2ccc3nc(-c4ccco4)c(-c4ccco4)nc3c2)cc1` the “growth inhibition (GI)” value was “inactive”.
With `O=[N+]([O-])c1ccc(NC(=S)Nc2ccc3nc(-c4cccs4)c(-c4cccs4)nc3c2)cc1` the “growth inhibition (GI)” value was “inactive”.
For `S=C(Nc1ccccc1)Nc1ccc2nc(-c3cccs3)c(-c3cccs3)nc2c1`, the “growth inhibition (GI)” value was “inactive”.
`Cc1nc2ccc(NC(=O)N3CCCC3)cc2nc1C` was tested, and the “growth inhibition (GI)” value was “inactive”.

Same assay, conditions: SK-OV-3, 72 h, read-out: GI
`CC(=O)Nc1ccc2nc(C)c(C)nc2c1` showed an inhibition of growth at 20 µM of 4%.
Work on `O=[N+]([O-])c1ccc(NC(=S)Nc2ccc3nc(-c4ccccc4)c(-c4ccccc4)nc3c2)cc1` yielded an inhibition of growth at 20 µM of 55.8%.
For `O=C(Nc1ccc(Cl)cc1)Nc1ccc2nc(-c3ccco3)c(-c3ccco3)nc2c1`, the inhibition of growth at 20 µM was 55.8%.
Compound `CC(=O)Nc1ccc2nc(-c3ccco3)c(-c3ccco3)nc2c1` has an inhibition of growth at 20 µM of 9%.
`O=C(Nc1ccc2nc(-c3ccco3)c(-c3ccco3)nc2c1)N1CCCC1` was tested, and the inhibition of growth at 20 µM was 16.9%.

What follows are compounds tested on PC-3 (assay: Growth inhibition of human PC3 cells at 20 uM after 72 hrs by alamar blue assay). Conditions: not given.
Format: functional
In short: as §1
`S=C(Nc1ccccc1)Nc1ccc2nc(-c3cccs3)c(-c3cccs3)nc2c1` was tested, and the “growth inhibition (GI)” value was “inactive”.
`Cc1nc2ccc(NC(=O)N3CCCC3)cc2nc1C` was tested, and the “growth inhibition (GI)” value was “inactive”.

Same assay, conditions: PC-3, 72 h, read-out: GI
In the case of `CC(=O)Nc1ccc2nc(C)c(C)nc2c1`, the inhibition of growth at 20 µM was 21.8%.
Compound `O=[N+]([O-])c1ccc(NC(=S)Nc2ccc3nc(-c4ccco4)c(-c4ccco4)nc3c2)cc1` has an inhibition of growth at 20 µM of 43.4%.
`O=[N+]([O-])c1ccc(NC(=S)Nc2ccc3nc(-c4ccccc4)c(-c4ccccc4)nc3c2)cc1` showed an inhibition of growth at 20 µM of 81%.
`O=[N+]([O-])c1ccc(NC(=S)Nc2ccc3nc(-c4cccs4)c(-c4cccs4)nc3c2)cc1` showed an inhibition of growth at 20 µM of 19.5%.
`O=C(Nc1ccc(Cl)cc1)Nc1ccc2nc(-c3ccco3)c(-c3ccco3)nc2c1` gave an inhibition of growth at 20 µM of 86.4%.
In the case of `CC(=O)Nc1ccc2nc(-c3ccco3)c(-c3ccco3)nc2c1`, the inhibition of growth at 20 µM was 57.7%.
`O=C(Nc1ccc2nc(-c3ccco3)c(-c3ccco3)nc2c1)N1CCCC1` showed an inhibition of growth at 20 µM of 53.1%.

The compounds below were run on U2OS (assay: Growth inhibition of human U2OS cells at 20 uM after 72 hrs by alamar blue assay). Conditions: not given.
Format: functional
In short: as §1
`CC(=O)Nc1ccc2nc(-c3ccco3)c(-c3ccco3)nc2c1` was tested, and the “growth inhibition (GI)” value was “inactive”.
With `S=C(Nc1ccccc1)Nc1ccc2nc(-c3cccs3)c(-c3cccs3)nc2c1` the “growth inhibition (GI)” value was “inactive”.
`Cc1nc2ccc(NC(=O)N3CCCC3)cc2nc1C` was tested, and the “growth inhibition (GI)” value was “inactive”.

Same assay, conditions: read-out: GI
Compound `CC(=O)Nc1ccc2nc(C)c(C)nc2c1` has an inhibition of growth at 20 µM of 31.4%.
Compound `O=[N+]([O-])c1ccc(NC(=S)Nc2ccc3nc(-c4ccco4)c(-c4ccco4)nc3c2)cc1` has an inhibition of growth at 20 µM of 32.2%.
With `O=[N+]([O-])c1ccc(NC(=S)Nc2ccc3nc(-c4ccccc4)c(-c4ccccc4)nc3c2)cc1` the inhibition of growth at 20 µM was 76.1%.
`O=[N+]([O-])c1ccc(NC(=S)Nc2ccc3nc(-c4cccs4)c(-c4cccs4)nc3c2)cc1` gave an inhibition of growth at 20 µM of 50.6%.
`O=C(Nc1ccc(Cl)cc1)Nc1ccc2nc(-c3ccco3)c(-c3ccco3)nc2c1` gave an inhibition of growth at 20 µM of 87.4%.
Work on `O=C(Nc1ccc2nc(-c3ccco3)c(-c3ccco3)nc2c1)N1CCCC1` yielded an inhibition of growth at 20 µM of 46.5%.

The compounds below were run on ASPC1 (assay: Growth inhibition of human AsPC1 cells at 20 uM after 72 hrs by alamar blue assay). Conditions: not given.
Format: functional
In short: as §1
`O=[N+]([O-])c1ccc(NC(=S)Nc2ccc3nc(-c4ccco4)c(-c4ccco4)nc3c2)cc1` was tested, and the “growth inhibition (GI)” value was “inactive”.
With `O=[N+]([O-])c1ccc(NC(=S)Nc2ccc3nc(-c4cccs4)c(-c4cccs4)nc3c2)cc1` the “growth inhibition (GI)” value was “inactive”.
`CC(=O)Nc1ccc2nc(-c3ccco3)c(-c3ccco3)nc2c1` was tested, and the “growth inhibition (GI)” value was “inactive”.
In the case of `S=C(Nc1ccccc1)Nc1ccc2nc(-c3cccs3)c(-c3cccs3)nc2c1`, the “growth inhibition (GI)” value was “inactive”.
For `Cc1nc2ccc(NC(=O)N3CCCC3)cc2nc1C`, the “growth inhibition (GI)” value was “inactive”.

Same assay, conditions: ASPC1, 72 h, read-out: GI
Work on `CC(=O)Nc1ccc2nc(C)c(C)nc2c1` yielded an inhibition of growth at 20 µM of 26.2%.
Compound `O=[N+]([O-])c1ccc(NC(=S)Nc2ccc3nc(-c4ccccc4)c(-c4ccccc4)nc3c2)cc1` has an inhibition of growth at 20 µM of 55.5%.
In the case of `O=C(Nc1ccc(Cl)cc1)Nc1ccc2nc(-c3ccco3)c(-c3ccco3)nc2c1`, the inhibition of growth at 20 µM was 81.1%.
For `O=C(Nc1ccc2nc(-c3ccco3)c(-c3ccco3)nc2c1)N1CCCC1`, the inhibition of growth at 20 µM was 11.6%.

What follows are compounds tested on HT-29 (assay: Growth inhibition of human HT-29 cells at 20 uM after 72 hrs by alamar blue assay). Conditions: not given.
Format: functional
In short: as §1
In the case of `S=C(Nc1ccccc1)Nc1ccc2nc(-c3cccs3)c(-c3cccs3)nc2c1`, the “growth inhibition (GI)” value was “inactive”.
`Cc1nc2ccc(NC(=O)N3CCCC3)cc2nc1C` was tested, and the “growth inhibition (GI)” value was “inactive”.

Same assay, conditions: HT-29, 72 h, read-out: GI
Work on `CC(=O)Nc1ccc2nc(C)c(C)nc2c1` yielded an inhibition of growth at 20 µM of 31.7%.
In the case of `O=[N+]([O-])c1ccc(NC(=S)Nc2ccc3nc(-c4ccco4)c(-c4ccco4)nc3c2)cc1`, the inhibition of growth at 20 µM was 42%.
With `O=[N+]([O-])c1ccc(NC(=S)Nc2ccc3nc(-c4ccccc4)c(-c4ccccc4)nc3c2)cc1` the inhibition of growth at 20 µM was 81.2%.
For `O=[N+]([O-])c1ccc(NC(=S)Nc2ccc3nc(-c4cccs4)c(-c4cccs4)nc3c2)cc1`, the inhibition of growth at 20 µM was 23.9%.
Work on `O=C(Nc1ccc(Cl)cc1)Nc1ccc2nc(-c3ccco3)c(-c3ccco3)nc2c1` yielded an inhibition of growth at 20 µM of 86.3%.
In the case of `CC(=O)Nc1ccc2nc(-c3ccco3)c(-c3ccco3)nc2c1`, the inhibition of growth at 20 µM was 7.6%.
`O=C(Nc1ccc2nc(-c3ccco3)c(-c3ccco3)nc2c1)N1CCCC1` gave an inhibition of growth at 20 µM of 16.7%.

These compounds were tested on MDA-MB-231 (assay: Growth inhibition of human MDA-MB-231 cells at 20 uM after 72 hrs by alamar blue assay). Conditions: not given.
Format: functional
In short: as §1
In the case of `S=C(Nc1ccccc1)Nc1ccc2nc(-c3cccs3)c(-c3cccs3)nc2c1`, the “growth inhibition (GI)” value was “inactive”.
`Cc1nc2ccc(NC(=O)N3CCCC3)cc2nc1C` was tested, and the “growth inhibition (GI)” value was “inactive”.

Same assay, conditions: MDA-MB-231, 72 h, read-out: GI
Work on `CC(=O)Nc1ccc2nc(C)c(C)nc2c1` yielded an inhibition of growth at 20 µM of 25.7%.
In the case of `O=[N+]([O-])c1ccc(NC(=S)Nc2ccc3nc(-c4ccco4)c(-c4ccco4)nc3c2)cc1`, the inhibition of growth at 20 µM was 9%.
Compound `O=[N+]([O-])c1ccc(NC(=S)Nc2ccc3nc(-c4ccccc4)c(-c4ccccc4)nc3c2)cc1` has an inhibition of growth at 20 µM of 72.6%.
For `O=[N+]([O-])c1ccc(NC(=S)Nc2ccc3nc(-c4cccs4)c(-c4cccs4)nc3c2)cc1`, the inhibition of growth at 20 µM was 53.3%.
In the case of `O=C(Nc1ccc(Cl)cc1)Nc1ccc2nc(-c3ccco3)c(-c3ccco3)nc2c1`, the inhibition of growth at 20 µM was 92.5%.
With `CC(=O)Nc1ccc2nc(-c3ccco3)c(-c3ccco3)nc2c1` the inhibition of growth at 20 µM was 20.3%.
`O=C(Nc1ccc2nc(-c3ccco3)c(-c3ccco3)nc2c1)N1CCCC1` showed an inhibition of growth at 20 µM of 18.2%.
